Screening results: PubChem, The Scripps Research Institute Molecular Screening Center
An excerpt weighted towards active compounds, which were near 4.5% of everything screened.
GPR7 antagonist = blocks human GPR7 receptor signaling; P48145; actives 1.1% (n = 290,000); GPR7-expressing cells, fluorescence antagonist assay; inhibition, % at 4.4 µM; in the data active = inhibition above about 16%, passing the limit was not always enough;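 also: cells stimulated with the agonist NPW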
Target sequence (P48145 whole entry, looked up): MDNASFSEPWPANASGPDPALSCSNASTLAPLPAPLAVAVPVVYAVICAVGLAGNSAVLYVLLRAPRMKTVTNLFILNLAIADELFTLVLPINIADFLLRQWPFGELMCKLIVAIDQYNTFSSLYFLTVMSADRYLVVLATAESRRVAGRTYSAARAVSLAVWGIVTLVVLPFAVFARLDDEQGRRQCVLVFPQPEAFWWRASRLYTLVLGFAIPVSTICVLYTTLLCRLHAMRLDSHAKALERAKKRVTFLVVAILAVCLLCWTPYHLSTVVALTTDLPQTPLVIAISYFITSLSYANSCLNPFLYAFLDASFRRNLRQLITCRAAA
TAAR1 antag = human TAAR1 antagonism. Q96RJ0. CHO RD-HGA16 TAAR1, Fluo-8 calcium fluorescence, antagonist. inhibition, % at 3 µM. actives 1.5% (n = 360,000). AID 624466;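 active = inhibition above a per-plate cutoff, the mean inhibition of test compounds on that plate plus 3 SD, cut at about 49% in these data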
Target sequence (Q96RJ0 whole entry, looked up): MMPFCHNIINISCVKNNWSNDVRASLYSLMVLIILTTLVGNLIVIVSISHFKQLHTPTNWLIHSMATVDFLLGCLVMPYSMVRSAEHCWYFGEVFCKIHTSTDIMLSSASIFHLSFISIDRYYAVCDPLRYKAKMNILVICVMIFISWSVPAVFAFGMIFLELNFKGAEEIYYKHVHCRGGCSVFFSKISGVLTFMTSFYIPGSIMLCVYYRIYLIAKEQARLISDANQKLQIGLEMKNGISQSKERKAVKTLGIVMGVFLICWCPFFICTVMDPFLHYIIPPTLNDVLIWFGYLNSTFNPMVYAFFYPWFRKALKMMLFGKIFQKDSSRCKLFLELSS
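Test system – hTAAR1-expressing CHO RD-HGA16 cells, Gα16-coupled · Also added – β-PEA at EC80 concentration, post-compound challenge · Compound – 3 µM, single point · Incubation – dye loading 75 min at 37 °C, then 30 min room temperature · Measured by – Fluo-8 intracellular calcium dye fluorescence, real-time kinetic reads · Benchmarks – vehicle and agonist controls · Replicates – singlicate, one well per test compound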
OX1R antag-1 = blocks the human orexin 1 receptor; OX1R-expressing cells, FRET antagonist read-out; inhibition, % at 6.6 µM; actives 1.8% (n = 330,000); AID 485270; in the data active = inhibition mostly above about 38%, no sharp cut-off; inactive = mostly below about 40%
CHO parental Ca = counter-screen: ATP calcium response change in parental CHO cells | parental CHO-K1, ATP-induced calcium, Fluo-8 fluorescence | inhibition, % at 5.6 µM | actives 0.63% (n = 330,000) | AID 463079;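 active = inhibition above that plate's mean sample inhibition plus 3 SD, cut at about 26% in these data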
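Test system: parental CHO cells; detection: calcium-sensitive Fluo-8 fluorescence; evaluation: percent inhibition of calcium signal; also added: ATP as calcium-mobilizing challenge; repeats: one well per compound; control set: ATP-challenged DMSO wells low, unchallenged DMSO wells high; compound: single nominal dose of 5.6 µM per compound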
TAAR1 ag = agonists of human TAAR1; Q96RJ0; CHO RD-HGA16 TAAR1, Fluo-8 calcium fluorescence; vehicle wells 0%, saturating PEA agonist 100%; activation, % at 3 µM; actives 0.99% (n = 360,000);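 active = activation above the mean activation of all test compounds in the run plus 3 SD, cut at about 38% in these data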
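Assay system – CHO-derived RD-HGA16 cells with stable Gα16 and human TAAR1 · Compound dosing – one-point dosing at 3 µM (nominal) · Incubation – 17-24 h seeding, 75 min 37 °C dye, 30 min RT · Measured by – kinetic Fluo-8 calcium fluorescence · Control set – DMSO vehicle as 0%, PEA at EC100 as 100% · Repeats – single well for each compound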
OX1R antag-2 = human HCRTR1 antagonism | CHO/OX1R cells, Fluo-8 calcium fluorescence, orexin A | actives 0.43% (n = 330,000) | inhibition, % at 5 µM | O43613;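 active = inhibition above its plate's threshold, mean inhibition of all tested compounds on the plate plus 3 SD, cut at about 37% in these data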
Of the large screens only hits and unclear results are named; the others gave an inactive call.

Cc1ccc(-n2nc3c(=O)n(C(C)C(=O)NCCC4=CCCCC4)nc(C)c3c2C)cc1 (stereo unspecified)	TAAR1 ag 37.9
COc1ccc(OC)c(NC(=O)c2ccc(-c3cccs3)cc2)c1	OX1R antag-1 55
COc1cccc(C(c2nnnn2Cc2ccccc2)N2CCN(C3CCCC3)CC2)c1OC (stereo unspecified)	TAAR1 antag 52.6
Cc1cc(C(=O)OC(C)C(=O)NC2CCCCC2C)c2ccccc2n1 (stereo unspecified)	none (no result: GPR7 antagonist, OX1R antag-1, CHO parental Ca, OX1R antag-2)
CN1CCN(NC(=O)Nc2cccc(F)c2)CC1	none
CCOC(=O)C1(CC2CCCCO2)CCN(Cc2nccn2-c2cccc(C)c2)CC1 (stereo unspecified)	GPR7 antagonist 19
CCCC[n+]1c2ccccc2cc2ccccc21	OX1R antag-1 47.9
COc1ccccc1-c1c(C(F)(F)F)oc2cc(OC(=O)c3ccc([N+](=O)[O-])cc3)ccc2c1=O	OX1R antag-1 73
Cc1cc(C(F)(F)F)c(C#N)c(SCC(=O)Nc2nc3ccccc3s2)n1	OX1R antag-1 74
Cc1cccc(C(=O)CC(=O)c2cc(Cl)ccc2O)c1	none (no result: TAAR1 antag, TAAR1 ag)
CCCCN(C)C(=O)CCCc1c[nH]c2ccccc12	GPR7 antagonist 19
COc1ccc(S(=O)(=O)NN(C)c2nc(C(F)(F)F)nc3ccccc23)cc1	OX1R antag-1 72
O=C1C=CC(=O)N1c1ccc2c(c1)Cc1cc(F)ccc1-2	none (no result: GPR7 antagonist, OX1R antag-1, CHO parental Ca, OX1R antag-2)
COC(=O)c1ccc(/C=N/NC(=O)c2ccccc2Cl)cc1	none
CCOC(=O)C1=C(COC(=O)/C=C/c2cccc(Cl)c2)NC(=O)NC1C (stereo unspecified)	none (no result: GPR7 antagonist)
O=C(CSc1nnc(-c2c[nH]c3ccccc23)o1)N(Cc1ccccc1)c1ccc(F)cc1	OX1R antag-1 52 (no result: TAAR1 antag, TAAR1 ag)
COc1ccccc1-n1cc(-c2ccccc2)c2c(=S)nc[nH]c21	none
Cc1nc(SCC(=O)Nc2nccs2)c(C#N)c(C)c1C	none (no result: GPR7 antagonist)
O=C(CSc1nnc(NC(=O)C2CCC2)s1)Nc1ccccc1Br	none
CC(C)COC(=O)c1cccc2c1-c1ccccc1/C2=N\O	CHO parental Ca 41
CC1C=CCC2C(=O)N(c3ccc(OC(=O)c4ccco4)cc3)C(=O)C12 (stereo unspecified)	GPR7 antagonist 19
CCC(=O)N(C)/C=C1\Sc2ccccc2C1=O	none
Cc1[nH]n(-c2ccccc2)c(=O)c1/C=N/NC(=O)c1ccc(O)cc1O	OX1R antag-1 37 (no result: TAAR1 antag, TAAR1 ag)
O=C(CNC(=O)c1cccs1)N=Nc1c(O)[nH]c2ccc([N+](=O)[O-])cc12	OX1R antag-1 41
CCc1nc(N2CCN(C(=O)c3ccco3)CC2)c2oc3ccccc3c2n1	OX1R antag-1 50.7
O=C(c1ccccc1)c1ccc(C(=O)N2CCCC(C(F)(F)F)C2)cc1 (stereo unspecified)	none (no result: GPR7 antagonist)
CC(C)COC(=O)NCCOC(=O)Nc1cccc(Cl)c1	CHO parental Ca 57
O=Nc1nc2ncccn2c1-c1ccccc1	none (no result: GPR7 antagonist, OX1R antag-1, CHO parental Ca, OX1R antag-2)
O=C(Cn1cnc2cc([N+](=O)[O-])ccc2c1=O)NCCc1ccc(F)cc1	none
O=C(CSc1nnc2ccccn12)NC(=O)c1cccc([N+](=O)[O-])c1	OX1R antag-1 43 (no result: GPR7 antagonist)
CC(=O)c1ccc(NC(=O)Nc2ccc([N+](=O)[O-])cc2)cc1	CHO parental Ca 35
CCOC(=O)c1ccc2c(c1)N(CC)/C(=C\C=C1/SC(=S)N(CC)C1=O)N2CC	none (no result: TAAR1 antag, OX1R antag-1, CHO parental Ca, TAAR1 ag, OX1R antag-2)
Cc1ccc(OCc2cc(C(=O)NCc3cc(F)ccc3C)no2)cn1	none (no result: OX1R antag-1, CHO parental Ca, OX1R antag-2)
CCOc1ccccc1OCC(=O)OCC(=O)NNC(=O)c1ccc([N+](=O)[O-])cc1	OX1R antag-1 54.9
Cc1noc(C)c1NC(=O)N(C)C[C@H]1OCc2cn(nn2)CCCC(=O)N([C@H](C)CO)C[C@@H]1C	none (no result: GPR7 antagonist, OX1R antag-1, CHO parental Ca, OX1R antag-2)
COc1ccccc1C(=O)NCC1(c2ccccc2)CCCC1	none
CC(=O)/C(N=Nc1ccc(C(=O)O)cc1[N+](=O)[O-])=C(\C)O	OX1R antag-1 41
CC(C)N(c1cc(=O)nc2ccccn12)C(C)C	none (no result: GPR7 antagonist, OX1R antag-1, CHO parental Ca, OX1R antag-2)
CC1=Nc2ccccc2/C1=C/c1sc(=N)n(-c2nccs2)c1O	CHO parental Ca 46.9, OX1R antag-2 64.4 (no result: TAAR1 antag, TAAR1 ag)
Cc1ccc(CN2CCC2(C)C(=O)NC(C)C)cc1 (stereo unspecified)	none (no result: GPR7 antagonist, OX1R antag-1, CHO parental Ca, OX1R antag-2)
CC(C)CN(C(=O)CSc1nnc(-c2ccco2)o1)c1c(N)n(Cc2ccccc2)c(=O)[nH]c1=O	OX1R antag-1 68
O=C(NCc1cccnc1)/C(=C/c1ccc(-c2ccc(Cl)cc2)o1)S(=O)(=O)c1ccccc1	GPR7 antagonist 27
O=C(CNC(=O)c1nc[nH]c1C(=O)N1CCc2ccccc2C1)OCc1ccccc1	TAAR1 antag 61.9
O=C(CN1C(=O)NC2(CCCCCC2)C1=O)Nc1ccc2c(c1)CCC2	GPR7 antagonist 70
COc1cc(N=Nc2ccc(Br)cc2)cc(C=O)c1O	none (no result: GPR7 antagonist, OX1R antag-1, CHO parental Ca, OX1R antag-2)
CN1/C(=C\C(=O)C(F)F)C(C)(C)c2ccccc21	none
O=C(NC(N1CCOCC1)C(Cl)(Cl)Cl)c1cc([N+](=O)[O-])cc([N+](=O)[O-])c1 (stereo unspecified)	OX1R antag-1 73
CC1CCCCC1NC(=O)C1CCCN(S(=O)(=O)c2ccc(-n3cnnn3)cc2)C1 (stereo unspecified)	none
CCC(C)NC(=O)c1cc2c(=O)[nH]c3ccc(C)cc3c2s1 (stereo unspecified)	none
CC(=O)Oc1ccc(C23c4ccccc4C2(OC(C)=O)c2cc(OC(C)=O)ccc23)cc1 (stereo unspecified)	none (no result: GPR7 antagonist, OX1R antag-1, CHO parental Ca, OX1R antag-2)
Cn1c(=O)c(=O)n(C)c2cc(S(=O)(=O)N3CCN(Cc4ccccc4)CC3)ccc21	none
CC1=C(C(=O)N(C)C)CC(CC(=O)NCCc2ccccn2)C(=O)N1Cc1ccc(F)cc1 (stereo unspecified)	TAAR1 ag 41 (no result: GPR7 antagonist, OX1R antag-1, CHO parental Ca, OX1R antag-2)
CCCCNc1c(-c2ccc(SC(C)CC)cc2)nc2ccccn12 (stereo unspecified)	TAAR1 antag 96, CHO parental Ca 87, OX1R antag-2 56 (no result: GPR7 antagonist)
CCN(CC)CCNc1ncnc2c1[nH]c1ccc(OC)cc12	none (no result: TAAR1 antag, TAAR1 ag)
O=C(/C=C/c1ccc([N+](=O)[O-])cc1)Nc1cccc(S(=O)(=O)NC2=NCCCCC2)c1	TAAR1 antag 49 (no result: GPR7 antagonist)
Cc1ccc(C)c(S(=O)(=O)N2CCCCC2CCNC(=O)C(=O)NCc2ccco2)c1 (stereo unspecified)	OX1R antag-1 41.1 (no result: GPR7 antagonist)
Cc1cnc([N+](=O)[O-])n1CCOC(=O)NC(=O)c1ccccc1Cl	none
Cc1cc(CNC(=O)Cc2c(F)cccc2Cl)nn1C	GPR7 antagonist 19 (no result: TAAR1 antag, TAAR1 ag)
CC(=O)Nc1ccc(N2C(=O)CSC2c2ccccc2[N+](=O)[O-])cc1 (stereo unspecified)	none
